A short description of data set [1]: folding enthalpy; higher = less favourable; fluorescence melt of hairpins on a sequencing array, two-state fit. The note with it: sodium 0.088 M. In a few lines:
(§1)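 Folding enthalpy and melting temperature were estimated with bootstrapped two-state fits and combined across four replicates by inverse-variance weighting, with fitted temperatures raised by 9.35 °C to match UV melts. The data were Cy3 fluorescence of library hairpins, with annealed Cy3 and quencher oligos, on a sequenced MiSeq flow cell in 50 mM Na-HEPES pH 8.0, 25 mM NaCl, imaged in 2.5 °C steps up to 60 °C and normalised to pre-quench Cy3 and control constructs.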

A short description of data set [2]: melting temperature; fluorescence melt of hairpins on a sequencing array, two-state fit, raised by 9.35 °C to match UV melts. The settings on record: sodium 0.088 M. In short, it runs like this:
as §1

In the case of GCAGAAGGAAACCTCTGC (((((.(....).))))), the folding enthalpy in data set [1] was -28.2 kcal/mol. Besides, in data set [2], the Tm was found to be 45.2 °C.
For GCAGACCGAAAGGTTGC (((.(((....)))))), in that order: -28.9 kcal/mol and 53.5 °C.
The corresponding values for GCAGACGAAAGTCATGC ((((((....))).))) are -24.1 kcal/mol and 51 °C.
Consider GCAGACGAAAGTCCCTGC ((((((....)))..))), for which, in data set [1], the folding enthalpy is -14.8 kcal/mol. For the same sequence, the Tm in data set [2] is 32.9 °C.
As to GCAGACGAAAGTCGGTGC ((((((....)))..))), the folding enthalpy in data set [1] is -19.3 kcal/mol. Moreover, the Tm in data set [2] is 50.2 °C.
Regarding GCAGACGAAAGTCGTGC ((((((....))).))), the folding enthalpy in data set [1] is -24.1 kcal/mol. In addition, in data set [2], the Tm came to 54.1 °C.
Consider GCAGACGAAAGTCGTTGC ((((((....)))..))), for which, in data set [1], the folding enthalpy was -14.1 kcal/mol. Besides, in data set [2], the Tm was 50.5 °C.
Consider GCAGACGAAAGTCTATGC ((((((....)))..))), for which the folding enthalpy in data set [1] was -14.9 kcal/mol. In addition, the Tm in data set [2] worked out at 45.8 °C.
With GCAGACGAAAGTCTGTGC ((((((....)))..))), the folding enthalpy in data set [1] is -22.2 kcal/mol. Also, the Tm in data set [2] turned out to be 61.3 °C.
The corresponding values for GCAGAGACGAAAGTCTGC (((..(((....)))))) are -19.6 kcal/mol and 51.7 °C.
With GCAGAGCGAAAGCAGTGC (((..((....))..))), in data set [1], the folding enthalpy is -15.1 kcal/mol. For the same sequence, in data set [2], the Tm came to 45.8 °C.
As for GCAGAGCGAAAGCCCAGC ((.(.((....)).).)), the folding enthalpy in data set [1] was -12.2 kcal/mol. For the same sequence, the Tm in data set [2] came out at 33 °C.
Turning to GCAGAGCGAAAGCCTTGC (((..((....))..))), in data set [1], the folding enthalpy was -14.5 kcal/mol. In addition, in data set [2], the Tm is 43.5 °C.
Take GCAGAGCGAAAGCGCAGC ((.(.((....)).).)): the folding enthalpy in data set [1] was -19.6 kcal/mol. In addition, in data set [2], the Tm is 59.6 °C.
The corresponding values for GCAGAGCGAAAGCGCCGC ((.(.((....)).).)) are -28.2 kcal/mol and 64 °C.
For the sequence GCAGAGCGAAAGCGGTGC (((..((....))..))), the folding enthalpy in data set [1] is -23.7 kcal/mol. Further, in data set [2], the Tm amounted to 63.5 °C.
For GCAGAGCGAAAGCTTCGC ((..(((....)))..)), in that order: -17.2 kcal/mol and 44.8 °C.
GCAGAGGAAACTCTGC ((((((....)))))): in data set [1], the folding enthalpy was -35.2 kcal/mol. Further, the Tm in data set [2] stood at 65.8 °C.
The corresponding values for GCAGATCCGAAAGGATGC (((..(((....)))))) are -16.3 kcal/mol and 45.2 °C.
Regarding GCAGATCGAAAGATTTGC (((.(((....))).))), the folding enthalpy in data set [1] was -43.6 kcal/mol. In addition, the Tm in data set [2] is 52.1 °C.
For GCAGATGGAAACACCTGC ((((.((....)).)))), in that order: -28.9 kcal/mol and 44.2 °C.
For GCAGATTCGAAAGAATGC (((..(((....)))))), in data set [1], the folding enthalpy was -13.9 kcal/mol. For the same sequence, the Tm in data set [2] was determined as 36.3 °C.
On to GCAGCCGAAAGGCAATGC ((((((....)))..))), for which the folding enthalpy in data set [1] is -17 kcal/mol. In data set [2], the Tm is 52.1 °C.
For GCAGCCGAAAGGCAGTGC ((((((....)))..))), in that order: -17.4 kcal/mol and 50.6 °C.
As for GCAGCCGAAAGGCCATGC ((((((....)))..))), in data set [1], the folding enthalpy is -13.9 kcal/mol. For the same sequence, in data set [2], the Tm worked out at 40.3 °C.
For GCAGCCGAAAGGCTCTGC ((((((....)))..))), in that order: -12.2 kcal/mol and 46.3 °C.
For GCAGCCGGAAACAGCTGC (((((.(....).))))), in that order: -40.9 kcal/mol and 55.7 °C.
The corresponding values for GCAGCCGGAAACGACTGC ((((.((....)).)))) are -43.5 kcal/mol and 56.6 °C.
Take GCAGCCGGAAACGGCTAC (.(((((....))))).): the folding enthalpy in data set [1] is -11.3 kcal/mol. For the same sequence, the Tm in data set [2] turned out to be 45.9 °C.
GCAGCCTCGAAAGAGTGC (((..(((....)))))): in data set [1], the folding enthalpy is -15.5 kcal/mol. Besides, the Tm in data set [2] was determined as 37 °C.
Regarding GCAGCGCGAAAGCAATGC (((..((....))..))), the folding enthalpy in data set [1] is -25.3 kcal/mol. Besides, in data set [2], the Tm amounted to 54.9 °C.
For GCAGCGCGAAAGCACCGC ((.(.((....)).).)), in that order: -21.5 kcal/mol and 41.3 °C.
For GCAGCGCGAAAGCCTTGC (((..((....))..))), in that order: -12.4 kcal/mol and 40 °C.
For GCAGCGCGAAAGCGAAGC ((..(((....)))..)), in that order: -18.7 kcal/mol and 57.5 °C.
In the case of GCAGCGCGAAAGCTCGGC ((.(.((....)).).)), in data set [1], the folding enthalpy is -20.9 kcal/mol. Also, the Tm in data set [2] was determined as 42.9 °C.
As to GCAGCGGGAAACCACTGC ((((.((....)).)))), the folding enthalpy in data set [1] is -43.3 kcal/mol. Besides, the Tm in data set [2] is 52.2 °C.
For GCAGCGGGAAACCGCCGC ((.((((....)))).)), in that order: -18.6 kcal/mol and 55.2 °C.
